# Screening data (PubChem)
# Hits are enriched below; roughly 2.4% of the tested compounds scored in any of these assays.
# PfM18AAP inh: PfM18AAP enzyme inhibition; recombinant PfM18AAP, H-Glu-NHMec fluorogenic cleavage; inhibition, % at 7.35 µM; 290,000 tested, 1.2% active; AID 1822;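 active = inhibition above the campaign mean inhibition over all tested compounds plus 3 SD, cut at about 28% in these data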;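 also: 0% = plate median of test compound wells and 100% = 2 mM ZnCl2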
# APOBEC3G inh: APOBEC3G (human) deaminase inhibition; Q9HC16; recombinant A3G, ssDNA deamination FAM/TAMRA fluorescence; inhibition, % at 20 µM; 330,000 tested, 0.28% active; AID 493012;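 active = inhibition of at least 40% at 20 µM, with no more than 30% in the related APOBEC3A deaminase screen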;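 also: plate controls were DMSO wells with A3G for no effect and wells lacking A3G enzyme for full effect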
# Target sequence (Q9HC16 whole entry, looked up): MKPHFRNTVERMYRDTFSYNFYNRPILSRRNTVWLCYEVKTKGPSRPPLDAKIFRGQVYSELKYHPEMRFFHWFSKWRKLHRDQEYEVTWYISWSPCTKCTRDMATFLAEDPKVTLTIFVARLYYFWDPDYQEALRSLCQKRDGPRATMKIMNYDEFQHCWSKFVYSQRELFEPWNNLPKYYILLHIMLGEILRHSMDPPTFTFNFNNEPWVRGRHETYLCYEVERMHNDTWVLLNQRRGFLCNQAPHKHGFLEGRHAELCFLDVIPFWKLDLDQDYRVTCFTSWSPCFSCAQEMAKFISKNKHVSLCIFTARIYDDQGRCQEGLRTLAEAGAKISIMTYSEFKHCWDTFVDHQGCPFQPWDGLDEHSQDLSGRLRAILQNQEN
# HKDC1 inh: blocks human hexokinase HKDC1 activity; Q2TB90; inhibition, % at 20 µM; recombinant HKDC1, G6PDH/diaphorase resazurin coupled fluorescence; 340,000 tested, 0.16% active; AID 493160;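 active = inhibition above about 35% when tested at 20 µM, limit read from the data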;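 also: plate controls were DMSO wells with enzyme for no effect and DMSO wells lacking enzyme for full effect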
#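 System: Recombinant HKDC1 hexokinase | Amount: HKDC1 at 5 µg/mL | Reagent: Glucose with 1 mM ATP | Doses: Single 20 µM dose | Incubation: Reaction time 90 min, room temperature, protected from light | Signal: Coupled resazurin fluorescence, excitation 525 nm, emission 613 nm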
# UBC9 SUMO inh: inhibitors of human SUMOylation (UBC9) | HTRF SUMOylation assay, SAE1/SAE2 + UBC9, in vitro | inhibition, % at 35 µM | 290,000 tested, 0.36% active; in the data active = inhibition above about 50%, passing the limit was not always enough
# PfGluPho inh: PfG6PD (Plasmodium falciparum) enzyme inhibition; PfGluPho enzyme, NADPH resazurin-diaphorase fluorescence; 350,000 tested, 0.78% active; inhibition, % at 20 µM;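 active = inhibition reaching at least a set limit at 20 µM in the primary screen, cut at about 59% in these data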;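 also: 0% = DMSO wells with substrate and 100% = DMSO wells lacking glucose-6-phosphate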
# APOBEC3A inh: inhibitors of human APOBEC3A DNA deaminase; 330,000 tested, 0.41% active; recombinant A3A, FAM/TAMRA ssDNA deamination fluorescence; inhibition, % at 20 µM; P31941;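 active = at least 40% inhibition at 20 µM here, with at most 30% in a related deaminase screen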;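 also: plate controls were A3A with DMSO for no effect and wells lacking A3A enzyme for full effect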
# A3A conf: confirmation of human APOBEC3A DNA deaminase inhibitors. recombinant A3A, ssDNA deaminase UDG fluorescence assay. AID 493151. shares compounds with APOBEC3A inh. 1,400 tested, 63% active. inhibition, % at 20 µM;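 active = inhibition reaching a set limit, 80% of the first screen's cutoff, at 20 µM in any replicate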;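 also: plate controls were DMSO wells with A3A for no effect and wells lacking A3A enzyme for full effect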
# UDG ctr A3A: counter-screen for APOBEC3A inhibitors: UDG | shares compounds with APOBEC3A inh | UDG counterscreen, FAM/TAMRA uracil oligo fluorescence | inhibition, % at 20 µM | 1,000 tested, under 10 active | AID 504714; call rule not given here
# Numbers without * were called inactive; / = not tested or not shown.
SMILES,PfM18AAP inh,APOBEC3G inh,HKDC1 inh,UBC9 SUMO inh,PfGluPho inh,APOBEC3A inh,A3A conf,UDG ctr A3A
COc1ccc(OCC(=O)N/N=C/c2ccc(O[C@@H]3O[C@H](CO)[C@@H](O)[C@H](O)[C@H]3O)cc2)cc1,10,-6,-1,-13,-4,-2,/,/
CC(C)(C)OC(=O)NCCC(=O)Oc1ccc2ccc(=O)oc2c1,-5,3,0,36,5,-2,/,/
CN(C)CCCNc1c2ccccc2nc2ccccc12,4,21,3,-2,-23,54*,54*,4
CN(Cc1ccccc1)C1=CC(=[N+]2CCCC2)CC(C)(C)C1,-15,19,-3,21,0,57*,70*,-2
O=C(O)c1cc(O)c2c(c1)C(=O)c1cc(O)cc(O)c1C2=O,13,28,13,16,8,67*,59*,0
O=c1cc(CSc2nnc(-c3cccs3)n2Cc2ccccc2)nc2sc3ccccc3n12,10,22,12,32,20,47*,24,/
